Laboratory results reported in publication PMC4308698 (Scientific Reports, 2015).
Entries after “also recorded” stand apart in the source; their conditions may differ.

Columns and labels:
AlinCSP4 [1] = molecular target: T1, AlinCSP4 (Adelphocoris lineolatus, UniProt K9J9S0); assay: Fluorescence competitive binding assay with 1-NPN as probe, recombinant AlinCSP4; settings: for binding to AlinCSP4 (in words): competitive binding with 1-NPN
T1 sequence (K9J9S0 20-127): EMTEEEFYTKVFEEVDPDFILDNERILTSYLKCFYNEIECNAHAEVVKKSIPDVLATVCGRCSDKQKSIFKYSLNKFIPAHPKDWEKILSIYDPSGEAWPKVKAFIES
Summary of the method: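 Refolded, His-tag-cleaved recombinant protein at 2 μM and 1-NPN at 2 μM in Tris-HCl pH 7.4 were titrated with 1 mM competitor stock to 2–30 μM final, at 25°C. Excitation was 337 nm, with emission read at 390–460 nm. IC50 is the competitor level that halves 1-NPN fluorescence, and Ki = IC50/(1+[1-NPN]/K1-NPN). IC50 <20 μM was taken as good binding; Ki was not calculated when IC50 >30 μM.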

[2] = test system: antennae of female and male adults of A. lineolatus; settings: exceptions at 10% level; cited from earlier work
AlinCSP1 = settings: cited from earlier work
[3] = test system: antennae of female and male adults of A. lineolatus; assay: Electroantennogram; design: species or system Adelphocoris lineolatus; settings: 0.01%, 0.1%, 1%, 10% v/v, normalized to 10% 3-hexanone
Summary of the method: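 Antennae were excised from newly emerged lab-reared adults (green beans and 10% honey, 14L:10D, 29±1°C) and mounted between two electrodes with electrode gel. A 10 μL aliquot per dose was delivered in an air stream of 10 ml/sec, and signals were recorded for 5 s from 1 s before the stimulus. Paraffin oil served as control. Six antennae per sex were tested per compound, given as normalized mean ± SE and compared by one-way ANOVA (α=0.05).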

AlinCSP4 [4] = molecular target: T1, AlinCSP4; assay: Binding of fluorescent probe 1-NPN to recombinant AlinCSP4
Summary of the method: (§1)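 Recombinant mature protein (E. coli BL21(DE3), pET30a(+)) was refolded from inclusion bodies, purified by two rounds of Ni affinity, and had the His-tag removed with enterokinase. 2 μM protein in 50 mM Tris-HCl pH 7.4 was titrated with 1 mM 1-NPN in methanol (stock) to 1–16 μM final, at 25°C. Excitation was 337 nm; emission peak was read at 390–460 nm. Analysis assumed 1:1 stoichiometry with fully active protein, using a Scatchard plot.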

AlinCSP5 = molecular target: T2, AlinCSP5 (Adelphocoris lineolatus, UniProt K9J9X7); assay: Binding of fluorescent probe 1-NPN to recombinant AlinCSP5
T2 sequence (K9J9X7 22-127): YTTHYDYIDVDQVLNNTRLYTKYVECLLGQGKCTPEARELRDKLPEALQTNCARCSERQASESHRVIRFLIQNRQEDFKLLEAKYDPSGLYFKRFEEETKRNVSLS
Summary of the method: as §1

AlinCSP6 = molecular target: T3, AlinCSP6 (Adelphocoris lineolatus, UniProt K9J9R7); assay: Binding of fluorescent probe 1-NPN to recombinant AlinCSP6
T3 sequence (K9J9R7 20-132): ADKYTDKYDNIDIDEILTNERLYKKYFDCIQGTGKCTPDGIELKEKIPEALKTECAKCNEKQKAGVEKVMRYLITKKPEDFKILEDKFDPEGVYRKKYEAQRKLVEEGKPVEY
Summary of the method: as §1

[5] = test system: female adults of A. lineolatus; settings: plant volatile emitted by Bt cotton plants; cited from earlier work

Molecule | IC50 (AlinCSP4 [1]) | also measured
CCCCCCOC(=O)CCCCC [Hexyl hexanoate] | 2.36 ± 0.21 µM | –
CCCCCC(C)=O [Ligand 2-Heptanone, 2-Heptanone] | 27.3 ± 0.6 µM | –
O=Cc1ccccc1 [Benzaldehyde] | 14.3 ± 1.86 µM | –
CCCC(=O)OCC [Ethyl butyrate] | 9.81 ± 1.55 µM | –
(+)-α-Pinene | – | binding to AlinCSP4 (in words) (AlinCSP4 [1]): no binding
CCCCC(C)O (stereo not drawn) [Ligand 2-Hexanol, 2-Hexanol] | 9.63 ± 0.3 µM | –
Cc1ccc(C=O)cc1C [3,4-Dimethyl-benzaldehyde] | 10.6 ± 0.75 µM | –
COC(=O)c1ccccc1O [Methyl salicylate] | 12.7 ± 2.01 µM | –
CCCCCCC=O [Heptanal] | 11.4 ± 0.47 µM | –
CCCCCCO [Ligand 1-Hexanol, 1-Hexanol] | 12.5 ± 0.88 µM | –
c1ccc2[nH]ccc2c1 [Indole] | 23.3 ± 1.6 µM | –
C=C/C(C)=C/CC=C(C)C [trans-β-Ocimene, trans -β-Ocimene] | – | binding to AlinCSP4 (in words) (AlinCSP4 [1]): no binding
C=C(C)[C@H]1CC=C(C)CC1 [Limonene] | – | binding to AlinCSP4 (in words) (AlinCSP4 [1]): no binding; EAG response of terpenoids (in words) [2]: good EAG responses
c1ccc(Nc2cccc3ccccc23)cc1 [Ligand 1-NPN, N-phenyl-1-naphthylamine] | – | Kd (AlinCSP4 [4]): 2800 ± 400 nM; Kd (AlinCSP5): 4.2 ± 0.5 µM; Kd (AlinCSP6): 8.3 ± 1.8 µM
CCCCOC(=O)CCC [Butyl butyrate] | 21.1 ± 0.51 µM | –
CC(=O)c1ccccc1 [Acetophenone] | 27.5 ± 1.73 µM | –
CCCCCCOC(=O)CCC [Hexyl butyrate] | 9.22 ± 1.77 µM | EAG response (in words) [3]: more sensitive EAG responses
CC(=O)CCC=C(C)C [6-Methyl-5-hepten-2-one] | 20.2 ± 2.62 µM | –
CCC/C=C/C=O [trans-2-Hexenal] | 16.3 ± 0.51 µM | –
CCCCCC=O [Hexanal] | 10.5 ± 2.11 µM | –

Further lines, with some results ahead:

IC50 (AlinCSP4 [1]) | Molecule | also measured
10.1 ± 1.24 µM | CC(=O)/C=C/C1=C(C)CCCC1(C)C [β-Ionone] | –
10.9 ± 0.86 µM | CCCCCCCC=O [Octanal] | –
> 30 µM | C=C1CCC2CC1C2(C)C (stereo not drawn) [β-Pinene] | binding to AlinCSP4 (in words) (AlinCSP4 [1]): no binding
> 30 µM | CC1=CC[C@H](C(C)C)C=C1 [α-Phellandrene] | binding to AlinCSP4 (in words) (AlinCSP4 [1]): no binding; EAG response of terpenoids (in words) [2]: good EAG responses
5.83 ± 0.44 µM | CCCCCCCCCOC(C)=O [Nonyl acetate] | –
21.7 ± 0.88 µM | CC/C=C\CCO [cis-3-Hexen-1-ol] | –
25.7 ± 0.53 µM | CCCCC(C)=O [Ligand 2-Hexanone, 2-Hexanone] | –
7.13 ± 1.29 µM | CCCCCCCCCCC [Undecane] | –
> 30 µM | CC/C=C\CCOC(C)=O [cis-3-hexenyl acetate] | binding to AlinCSP4 (in words) (AlinCSP4 [1]): no binding; also recorded: no or very weak binding; binding affinity to AlinCSP1 (in words) (AlinCSP1): very good binding affinity
2 ± 0.17 µM | C=CC(C)(O)CCC=C(C)CCC=C(C)C (mixture of isomers) [Nerolidol] | EAG response of terpenoids (in words) [2]: good EAG responses
11 ± 2.09 µM | CCC/C=C/COC(=O)CCC [trans-2-hexenyl butyrate] | EAG response (in words) [3]: more sensitive EAG responses
20.1 ± 0.81 µM | C=CC(=C)CCC=C(C)C [Myrcene] | –
2.26 ± 0.26 µM | C=C1CC/C=C(\C)CC[C@@H]2[C@@H]1CC2(C)C [β-Caryophyllene] | –
24.2 ± 0.84 µM | CCCC(=O)CC [Ligand 3-Hexanone, 3-Hexanone] | attraction of female adults (in words) [5]: strongly attract
13 ± 1.43 µM | CCCCCCCCC=O [Nonanal] | –
25.2 ± 2.39 µM | CCCCCCC(C)=O [Ligand 2-Octanone, 2-Octanone] | –
